Measurements reported in ChEMBL document CHEMBL3856184, “Tyrosol and hydroxytyrosol derivatives as antitrypanosomal and antileishmanial agents” (Eur J Med Chem, 2016).

What was measured:
[1] = Cytotoxicity against human MRC5 cells assessed as inhibition of cell proliferation measured after 72 hrs by MTT assay; type: toxicity, cell-based
Method in brief: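 SV-40 transformed fetal lung fibroblasts kept in DMEM with 10% hiFBS and penicillin/streptomycin at 37 °C, 5% CO₂. Cells trypsinized, seeded at 4 x 10⁴ cell/ml and exposed to increasing concentrations for 72 h at 37 °C. Viability read by colorimetric MTT. EC₅₀ taken as the concentration reducing growth by 50% versus untreated cells.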

[2] = test system: Trypanosoma brucei brucei; test: Potency index, ratio of IC50 for hydroxytyrosol to IC50 for test compound against bloodstream form of Trypanosoma brucei brucei S16; type: functional
[3] = Selectivity index, ratio of IC50 for human MRC5 cells to IC50 for bloodstream form of Trypanosoma brucei brucei S16; type: toxicity, cell-based; details: read-out: Ratio IC50
[4] = test system: Trypanosoma brucei brucei; test: Antitrypanosomal activity against bloodstream form of Trypanosoma brucei brucei S16 assessed as inhibition of proliferation measured after 72 hrs by alamarBlue assay; type: functional; details: S16, 72 h
Method in brief: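 Bloodstream forms cultured in HMI-9 with 10% hiFBS at 37 °C, 5% CO₂. Seeded at 1 × 10⁴ per mL with increasing compound concentrations for 72 h under the same conditions. Proliferation read by alamarBlue fluorescence, excitation 550 nm and emission 590 nm.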

[5] = Selectivity index, ratio of IC50 for human MRC5 cells to IC50 for intracellular amastigotes of Leishmania donovani MHOM/ET/67/HU3 infected in human THP1 cells; type: toxicity, cell-based; details: read-out: Ratio IC50
[6] = test system: Leishmania donovani; test: Antileishmanial activity against Leishmania donovani MHOM/ET/67/HU3 intracellular amastigotes infected in human THP1 cells after 72 hrs by luciferase coupled luminescence assay; type: functional, cell-based; details: MHOM/ET/67/HU3, THP-1, 72 h
Method in brief: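 Luciferase-expressing parasite line. THP-1 cells differentiated with 20 ng/mL PMA for 48 h, then 24 h in fresh medium, seeded at 3x10⁴ macrophages/well and infected with late-stage promastigotes at a macrophage:parasite ratio of 1:10. Infected cultures exposed to a range of concentrations in RPMI 1640 with 10% hiFBS at 37 °C, 5% CO₂ for 72 h, then lysed. Luminescence read as intracellular parasite growth.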

[7] = test system: Leishmania donovani; test: Antileishmanial activity against Leishmania donovani MHOM/ET/67/HU3 axenic amastigotes at 20 uM after 72 hrs by resazurin-based assay relative to control; type: functional; details: MHOM/ET/67/HU3, 72 h
Method in brief: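 Axenic amastigotes grown in Schneider medium with 20% hiFBS, pH 5.4, 37 °C, 5% CO₂. 10⁶ parasites/ml exposed to a single 20 μM concentration for 72 h at 37 °C. Viability read by resazurin assay, reported as percent inhibition.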

[8] = test system: Leishmania infantum; test: Leishmanicidal activity against Leishmania infantum MHOM/TN/94/LV50 promastigotes after 24 hrs by MTT assay; type: functional; details: MHOM/TN/94/LV50, 24 h
[9] = test system: Trypanosoma brucei brucei; test: Potency index, ratio of IC50 for tyrosol to IC50 for test compound against bloodstream form of Trypanosoma brucei brucei S16; type: functional
[10] = test system: Leishmania major; test: Leishmanicidal activity against Leishmania major MHOM/TN/95/GLC94 promastigotes after 24 hrs by MTT assay; type: functional; details: MHOM/TN/95/GLC94, 24 h
[11] = test system: Leishmania donovani; test: Potency index, ratio of IC50 for tyrosol to IC50 for test compound against intracellular amastigotes of Leishmania donovani MHOM/ET/67/HU3 infected in human THP1 cells; type: functional, THP-1
[12] = test system: Leishmania donovani; test: Antileishmanial activity against Leishmania donovani MON-2 MHOM/IN/1996/THAK35 amastigotes infected in mouse J774A.1 cells after 72 hrs by alamarBlue assay; type: functional, cell-based; details: MON-2 MHOM/IN/1996/THAK35, J774.A1, 72 h
[13] = test system: Trypanosoma brucei rhodesiense; test: Antitrypanosomal activity against Trypanosoma brucei rhodesiense; type: functional

SMILES	IC50 [4] [µM]	IC50 [6] [µM]	IC50 [13] [µM]	IC50 at 72 h [1] [µM]	Ratio IC50 [2]	selectivity ratio [3]	selectivity ratio [5]	inhibition at 20 µM [7] [%]	IC50 [8] [µM]	Ratio IC50 [9]	IC50 [10] [µM]	Ratio IC50 [11]	IC50 [12] [µM]
CCCCCCCCCCCC(=O)OCCc1ccc2c(c1)OCO2	> 10			> 50	>5	> 5							
CCCCCCCCCC(=O)OCCc1ccc(O)cc1	81.4			172		2.1		34	132	0.16	65		
CCCCCCCCCC(=O)NCCc1ccc(O)c(O)c1	> 10			> 50	5	> 5							
CCCCCCCCCCOCCc1ccc(OCc2ccc(OC)cc2)c(OCc2ccc(OC)cc2)c1	> 10			> 50	>5	> 5							
NCCc1ccc(O)c(O)c1 [DOPAMINE]	> 10			68.9	5	7							
C[C@@H]1[C@H](O)[C@@H](C)/C=C/C=C/C=C/C=C/C=C/C=C/C=C/[C@H](O[C@@H]2O[C@H](C)[C@@H](O)[C@H](N)[C@@H]2O)C[C@@H]2O[C@](O)(C[C@@H](O)C[C@@H](O)[C@H](O)CC[C@@H](O)C[C@@H](O)CC(=O)O[C@H]1C)C[C@H](O)[C@H]2C(=O)O [AMPHOTERICIN B]		0.1											
OCCc1ccc(O)c(O)c1 [HYDROXYTYROSOL]	47.5			> 50		> 1		0					393
CCCCCCCCCCOCCc1ccc(OCc2ccccc2)c(OCc2ccccc2)c1	> 10			> 50	>5	> 5							
CCCCCCCCCCCCSCCc1ccc(OCc2ccc(OC)cc2)c(OCc2ccc(OC)cc2)c1	> 10			> 50	5	> 5							
O=C(O)[C@H]1O[C@@H](Oc2ccc(CCO)cc2)[C@H](O)[C@@H](O)[C@@H]1O	61.5			110		1.8		36		0.17			
OCCc1ccc(O)cc1 [TYROSOL]	> 10	> 10	> 15	> 500		> 5	5	50					
CCCCCCCCCC(=O)OCCc1ccc2c(c1)OCO2	> 10			> 50	>5	> 5							
CC(=O)OCCc1ccc(O)cc1	79.4			114		1.4		28		0.13			
CCCCCCCCCCCCSCCc1ccc(OCc2ccccc2)c(OCc2ccccc2)c1	> 10			> 50	5	> 5							

More lines, in order of falling IC50 [4], values ahead:

IC50 [4] [µM]	IC50 [6] [µM]	IC50 [13] [µM]	SMILES	IC50 at 72 h [1] [µM]	Ratio IC50 [2]	selectivity ratio [3]	selectivity ratio [5]	inhibition at 20 µM [7] [%]	IC50 [8] [µM]	Ratio IC50 [9]	IC50 [10] [µM]	Ratio IC50 [11]	IC50 [12] [µM]
59.1	> 10		CCCCCC(=O)OCCc1ccc(O)cc1	166		2.8	16.6	44		0.16		1	
56.8	> 10		CCCCCCCC(=O)OCCc1ccc(O)cc1	133		2.3	13.3	46		0.22		1	
43.4	> 10		CC(=O)OCCc1ccc(O)c(O)c1	> 50	1	> 1		48					
41.6			O=S(=O)([O-])Oc1ccc(CCO)cc1.[K+]	106		2.6		36		0.16			
16.2			CCCCCCCCCCCC(=O)OCCc1ccc(O)cc1	67.2		4.1		32		0.52			
9.87			Oc1ccc(CCN=C=S)cc1O	21.1	5	2							
9.6	> 10		CCCCCCCC(=O)OCCc1ccc(O)c(O)c1	104	5	11	10.3	45					
9.4	> 10		CCCC(=O)OCCc1ccc(O)c(O)c1 [HYDROXYTYROSOL BUTANOATE]	71.5	5	8	7.1	48					
8.74			CCCCCCCCCCCC(=O)NCCc1ccc(O)c(O)c1	> 50	5	> 5							
2.43	> 10		CCCCCCCCCCCCCCCC(=O)OCCc1ccc(O)c(O)c1 [HYDROXYTYROSOL PALMITATE]	> 50	20	> 21		52					
2.29	> 10		CCCCCCCCCCCCCC(=O)OCCc1ccc(O)c(O)c1	> 50	21	> 22		53					
1.29			CCCCCCCCCCOCCc1ccc(O)c(O)c1	> 50	37	> 38							
0.77			CCCCCCCCCCCCNC(=S)NCCc1ccc(O)c(O)c1	2.96	62	4							
0.74			CCCCCCCCCCNC(=S)NCCc1ccc(O)c(O)c1	24.8	64	33							
0.63			CCCCCCCCCCCCOCCc1ccc(O)c(O)c1	13.2	75	21							
0.6	8.44		CCCCCCCCCC(=O)OCCc1ccc(O)c(O)c1 [HYDROXYTYROSOL DECANOATE]	71.1	79	118	8.4	54					
0.36	> 10		CCCCCCCCCCCC(=O)OCCc1ccc(O)c(O)c1	38.1	132	101 to 106		56					
0.038			Cc1ccc(C(=O)Nc2ccc(S(=O)(=O)O)c3cc(S(=O)(=O)O)cc(S(=O)(=O)O)c23)cc1NC(=O)c1cccc(NC(=O)Nc2cccc(C(=O)Nc3cc(C(=O)Nc4ccc(S(=O)(=O)O)c5cc(S(=O)(=O)O)cc(S(=O)(=O)O)c45)ccc3C)c2)c1 [SURAMIN]										
